According to ChEMBL document CHEMBL2086296, “Synthesis of novel quinoline-2-one based chalcones of potential anti-tumor activity” (Eur J Med Chem, 2012):

Tests used:
EKVX = experiment: Cytotoxicity against human EKVX cells after 24 hrs by SRB assay; type: functional
How it was run: (§1)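 NCI 60-line screen. Cells in RPMI 1640 with 5% FBS and 2 mM L-glutamine, seeded at 5,000–40,000 cells/well by doubling time, then incubated 24 h at 37 °C, 5% CO2 before dosing. Time-zero plates fixed with TCA at drug addition. DMSO stocks diluted in medium with gentamicin to five concentrations, […]. Protein read by SRB staining. GI50, TGI and LC50 derived relative to control and time-zero.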

NCI-H226 [1] = experiment: (§2) Cytotoxicity against human NCI-H226 cells after 24 hrs by SRB assay; type: functional; conditions: NCI-H226, 24 h; how it was run: as §1
NCI-H23 = experiment: Cytotoxicity against human NCI-H23 cells after 24 hrs by SRB assay; type: functional; conditions: NCI-H23, 24 h; how it was run: as §1
NCI-H460 = experiment: Cytotoxicity against human NCI-H460 cells after 24 hrs by SRB assay; type: functional; conditions: NCI-H460, 24 h; how it was run: as §1
NCI-H522 = experiment: Cytotoxicity against human NCI-H522 cells after 24 hrs by SRB assay; type: functional; conditions: NCI-H522, 24 h; how it was run: as §1
HT-29 = experiment: Cytotoxicity against human HT-29 cells after 24 hrs by SRB assay; type: functional; conditions: HT-29, 24 h; how it was run: as §1
SF-268 = experiment: Cytotoxicity against human SF268 cells after 24 hrs by SRB assay; type: functional; conditions: SF-268, 24 h; how it was run: as §1
SNB-75 = experiment: Cytotoxicity against human SNB75 cells after 24 hrs by SRB assay; type: functional; conditions: SNB-75, 24 h
How it was run: (§3)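 NCI 60-cell screen. Cells are grown in RPMI 1640 with 5% FBS and 2 mM L-glutamine and seeded at 5,000–40,000 cells/well according to doubling time. They are preincubated 24 h at 37 °C in 5% CO2, and Tz plates are TCA-fixed at drug addition. Drug stock is in DMSO, diluted in medium with gentamicin, and tested at five concentrations (100, 10, 1.0, 0.1, […]). Protein is read by SRB staining. GI50, TGI and LC50 are derived relative to time-zero and control wells.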

M14 [2] = experiment: (§4) Cytotoxicity against human M14 cells after 24 hrs by SRB assay; type: functional; conditions: M14, 24 h; how it was run: as §1
SN12C = experiment: Cytotoxicity against human SN12C cells after 24 hrs by SRB assay; type: functional; how it was run: as §1
786-0 = experiment: Cytotoxicity against human 786-0 cells after 24 hrs by SRB assay; type: functional; conditions: 786-0, 24 h; how it was run: as §1
DU-145 [3] = experiment: (§5) Cytotoxicity against human DU145 cells after 24 hrs by SRB assay; type: functional; conditions: DU-145, 24 h; how it was run: as §1
MCF7 = experiment: Cytotoxicity against human MCF7 cells after 24 hrs by SRB assay; type: functional; conditions: MCF7, 24 h; how it was run: as §1
MDA-MB-231 = experiment: Cytotoxicity against human MDA-MB-231 cells after 24 hrs by SRB assay; type: functional; conditions: MDA-MB-231, 24 h; how it was run: as §1
T47D = experiment: Cytotoxicity against human T47D cells after 24 hrs by SRB assay; type: functional; how it was run: as §3
HL-60 [4] = experiment: (§6) Cytotoxicity against human HL60 cells after 24 hrs by SRB assay; type: cell-based; conditions: hl-60, 24 h
How it was run: (§7)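 NCI 60-cell screen. Cells grown in RPMI 1640 with 5% FBS and 2 mM L-glutamine, seeded at 5,000–40,000 cells/well, preincubated 24 h at 37 °C in 5% CO2. Drug stock in DMSO, diluted in medium with gentamicin; five final concentrations, 100, 10, 1.0, 0.1 and […]. Time-zero plates were TCA-fixed. Protein read by SRB staining; GI50, TGI and LC50 taken relative to time-zero.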

NCI-H226 [5] = experiment: as §2; type: cell-based; conditions: nci-h226, 24 h; how it was run: as §7
COLO 205 = experiment: Cytotoxicity against human COLO205 cells after 24 hrs by SRB assay; type: cell-based; conditions: colo 205, 24 h; how it was run: as §7
HL-60 [6] = experiment: as §6; type: functional; conditions: HL-60, 24 h; how it was run: as §1
SK-MEL-5 = experiment: Cytotoxicity against human SK-MEL-5 cells after 24 hrs by SRB assay; type: cell-based; conditions: sk-mel-5, 24 h; how it was run: as §7
UACC-62 = experiment: Cytotoxicity against human UACC62 cells after 24 hrs by SRB assay; type: cell-based; conditions: uacc-62, 24 h
How it was run: (§8)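 NCI 60-cell-line screen: cells grown in RPMI 1640 with 5% FBS and 2 mM L-glutamine, seeded at 5,000–40,000 cells/well by doubling time, and preincubated 24 h at 37 °C in 5% CO2. Time-zero plates were TCA-fixed. DMSO stocks were diluted in medium with gentamicin to five concentrations (100, 10, 1.0, 0.1, […]). Protein was read by SRB, and GI50, TGI and LC50 were derived against time-zero.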

SK-MEL-2 = experiment: Cytotoxicity against human SK-MEL-2 cells after 24 hrs by SRB assay; type: cell-based; conditions: sk-mel-2, 24 h; how it was run: as §7
M14 [7] = experiment: as §4; type: cell-based; conditions: m14, 24 h; how it was run: as §7
SK-MEL-28 = experiment: Cytotoxicity against human SK-MEL-28 cells after 24 hrs by SRB assay; type: cell-based; conditions: sk-mel-28, 24 h; how it was run: as §7
OVCAR-4 = experiment: Cytotoxicity against human OVCAR4 cells after 24 hrs by SRB assay; type: cell-based; conditions: ovcar-4, 24 h; how it was run: as §7
SK-OV-3 = experiment: Cytotoxicity against human SKOV3 cells after 24 hrs by SRB assay; type: cell-based; conditions: sk-ov-3, 24 h; how it was run: as §8
ACHN = experiment: Cytotoxicity against human ACHN cells after 24 hrs by SRB assay; type: cell-based; how it was run: as §7
RXF 393 = experiment: Cytotoxicity against human RXF393 cells after 24 hrs by SRB assay; type: cell-based; conditions: rxf 393, 24 h; how it was run: as §7
DU-145 [8] = experiment: as §5; type: cell-based; conditions: du-145, 24 h; how it was run: as §7

SMILES: COc1ccc(C(=O)/C=C/c2cc3ccccc3[nH]c2=O)cc1
- GI50 (EKVX): 4.4 µM
- TGI (EKVX): 83.8 µM
- GI50 (NCI-H226 [1]): 5.57 µM
- TGI (NCI-H226 [1]): > 100 µM
- GI50 (NCI-H23): 2.9 µM
- TGI (NCI-H23): 14.9 µM
- GI50 (NCI-H460): 2.75 µM
- TGI (NCI-H460): 8.34 µM
- GI50 (NCI-H522): 2.12 µM
- TGI (NCI-H522): 6.13 µM
- GI50 (HT-29): 3.67 µM
- TGI (HT-29): > 100 µM
- GI50 (SF-268): 2.85 µM
- TGI (SF-268): 9.77 µM
- GI50 (SNB-75): 2.29 µM
- TGI (SNB-75): 10.1 µM
- GI50 (M14 [2]): 4.06 µM
- TGI (M14 [2]): 22.5 µM
- GI50 (SN12C): 3.17 µM
- TGI (SN12C): > 100 µM
- GI50 (786-0): 3.52 µM
- TGI (786-0): > 100 µM
- GI50 (DU-145 [3]): 3.14 µM
- TGI (DU-145 [3]): 11.2 µM
- GI50 (MCF7): 2.86 µM
- TGI (MCF7): 88.7 µM
- GI50 (MDA-MB-231): 3.29 µM
- TGI (MDA-MB-231): 17.9 µM
- GI50 (T47D): 3.55 µM
- TGI (T47D): > 100 µM
- LC50 (HL-60 [4]): > 100 µM
- LC50 (NCI-H226 [5]): > 100 µM
- LC50 (COLO 205): 77.6 µM
- GI50 (HL-60 [6]): 3.36 µM
- TGI (HL-60 [6]): > 100 µM
- LC50 (SK-MEL-5): 45 µM
- LC50 (UACC-62): 60.2 µM
- LC50 (SK-MEL-2): > 100 µM
- LC50 (M14 [7]): > 100 µM
- LC50 (SK-MEL-28): > 100 µM
- LC50 (OVCAR-4): > 100 µM
- LC50 (SK-OV-3): > 100 µM
- LC50 (ACHN): 57 µM
- LC50 (RXF 393): 33.5 µM
- LC50 (DU-145 [8]): 35.8 µM
